From ChEMBL document CHEMBL3868583, “6-Aryl substituted 4-(4-cyanomethyl) phenylamino quinazolines as a new class of isoform-selective PI3K-alpha inhibitors” (Eur J Med Chem, 2016)

Columns and labels:
[1] = Downregulation of PI3Kbeta expression in human MCF7 cells at 30 uM by Western blot analysis; assay type: functional, cell-based
Outline: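 MCF-7 or PC-3 cells (2 × 10^6) treated with compound, lysed (1 × 10^6 cells) in cold NP-40 buffer with protease inhibitors 30 min on ice, 12,000 g 10 min 4 °C. 50 µg protein per lane on SDS-PAGE, PVDF transfer, 5% milk block, primary antibody 2 h, HRP secondary 1 h, ECL on film; β-actin internal control.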

[2] = test system: MCF7; assay: Induction of apoptosis in human MCF7 cells assessed as loss of mitochondrial membrane potential at 20 uM after 24 hrs by rhodamine-123-staining based FACS analysis (reference value: 7 % ); assay type: functional
Outline: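 Cells (MCF-7 or PC-3) exposed to indicated concentrations for 24 h; rhodamine-123 (5 µM) added 1 h before end. Cells collected, PBS-washed; fluorescence of 10,000 events read in FL-1 by flow cytometry, loss of mitochondrial potential scored as decreased intensity.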

[3] = test system: Mus musculus; assay: Toxicity in Swiss mouse implanted with Swiss mouse EAT cells assessed as body weight at 15 mg/kg, ip administered for 1 to 9 days measured on day 13 (reference value: 24.1 g); assay type: organism-based; conditions: in vivo
[4] = test system: MCF7; assay: Induction of cell cycle arrest in human MCF7 cells assessed as accumulation at G1 phase at 30 uM after 24 hrs by propidium iodide-staining based FACS analysis (reference value: 50 %); assay type: functional
Outline: (§1)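 MCF-7 or PC-3 cells treated at indicated concentrations for 24 h, pelleted, PBS-washed, fixed in ice-cold 70% ethanol overnight at 4 °C. RNase 0.2 mg/mL 1 h at 37 °C, propidium iodide 10 µg/mL 30 min dark. 10,000 events (FL2-A vs FL2-W) by flow cytometry; fractions in apoptosis/sub-G1, G1, S, G2-M.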

[5] = Anticancer activity against Swiss mouse EAC cells implanted in Swiss mouse assessed as tumor growth inhibition at 25 mg/kg, ip administered for 1 to 9 days measured on day 12 relative to control; assay type: functional; conditions: Ehrlich, read-out: TGI
Outline: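 Swiss mice given 1 × 10^7 EAC cells i.p. on day 0, randomized next day (treated n=7, control n=10). Compound given i.p. days 1-9; saline control (0.2 ml i.p.), 5-fluorouracil 20 mg/kg i.p. reference. Sacrificed day 12; ascitic fluid collected; % TGI from total peritoneal tumor cell count versus control.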

[6] = test system: Mus musculus; assay: Toxicity in Swiss mouse implanted with Swiss mouse EAT cells assessed as body weight at 15 mg/kg, ip administered for 1 to 9 days measured on day 9 (reference value: 22.8 g); assay type: organism-based; conditions: in vivo
[7] = test system: PC-3; assay: Induction of cell cycle arrest in human PC3 cells assessed as accumulation at G1 phase at 10 uM after 24 hrs by propidium iodide-staining based FACS analysis (reference value: 39 %); assay type: functional; outline: as §1
[8] = Cytotoxicity against human PC3 cells assessed as cell growth inhibition after 24 hrs by MTT assay; assay type: functional; conditions: PC-3, 24 h
[9] = test system: PC-3; assay: Induction of cell cycle arrest in human PC3 cells assessed as accumulation at G2 phase at 20 uM after 24 hrs by propidium iodide-staining based FACS analysis (reference value: 17 %); assay type: functional; outline: as §1
[10] = test system: Mus musculus; assay: Toxicity in Swiss mouse implanted with Swiss mouse EAC cells assessed as body weight at 70 mg/kg, ip administered for 1 to 9 days measured on day 5 (reference value: 26.2 g); assay type: organism-based, Ehrlich; conditions: in vivo
[11] = Cytotoxicity against human PC3 cells assessed as cell growth inhibition after 6 hrs by MTT assay; assay type: functional; conditions: PC-3, 6 h
[12] = test system: PC-3; assay: Induction of cell cycle arrest in human PC3 cells assessed as accumulation at S phase at 30 uM after 24 hrs by propidium iodide-staining based FACS analysis (reference value: 44 %); assay type: functional
Outline: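 PC-3 cells exposed 24 h at indicated concentrations, pelleted, fixed overnight in ice-cold 70% ethanol at 4 °C, RNase 0.2 mg/mL at 37 °C 1 h, propidium iodide 10 µg/mL 30 min in dark; 10,000 events acquired (FL2-A vs FL2-W); DNA histograms modelled for apoptotic (sub-G1), G1, S and G2-M fractions.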

[13] = test system: PC-3; assay: Induction of cell cycle arrest in human PC3 cells assessed as accumulation at G2 phase at 30 uM after 24 hrs by propidium iodide-staining based FACS analysis (reference value: 17 %); assay type: functional; outline: as §1
[14] = test system: PC-3; assay: Induction of cell cycle arrest in human PC3 cells assessed as accumulation at G1 phase at 30 uM after 24 hrs by propidium iodide-staining based FACS analysis (reference value: 39 %); assay type: functional; outline: as §1
[15] = test system: PC-3; assay: Induction of cell cycle arrest in human PC3 cells assessed as accumulation at S phase at 20 uM after 24 hrs by propidium iodide-staining based FACS analysis (reference value: 44 %); assay type: functional; outline: as §1

Row | Compound | Activity [1] [%] | Activity [2] [%] | Activity [3] [g] | Activity [4] [%] | inhibition in vivo at 25 mg/kg [5] [%] | Activity [6] [g] | Activity [7] [%] | GI50 [8] [µM] | Activity [9] [%] | Activity [10] [g] | GI50 [11] [µM] | Activity [12] [%] | Activity [13] [%] | Activity [14] [%] | Activity [15] [%]
1 | N#CCc1ccc(Nc2ncnc3ccc(-c4ccc5[nH]ccc5c4)cc23)cc1 | 4 | 15 | 22.57 | 44 | 62 | 20.71 |  |  |  |  |  |  |  |  | 
2 | N#CCc1ccc(Nc2ncnc3ccc(-c4cncc5ccccc45)cc23)cc1 |  |  |  |  |  |  | 44 | 28 | 9 | 23 | 567 | 46 | 12 | 42 | 26
